Data taken from ChEMBL document CHEMBL4004832, “Synthesis, surfactant properties and antimicrobial activities of methyl glycopyranoside ethers” (2017).

How the values were obtained:
Listeria monocytogenes [1] = test: Antibacterial activity against Listeria monocytogenes CIP 103575 after 18 hrs by broth microdilution assay; format: functional; settings: CIP 103575, 18 h
Method in brief: (§1)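 Broth MIC testing on Gram-positive strains followed CLSI M100-S17 recommendations. […] Values are in mmol/L. Amoxicillin was the control for Listeria and Enterococcus strains and oxacillin for S. aureus strains.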

Staphylococcus aureus [2] = test: Antibacterial activity against Staphylococcus aureus ATCC 29213 after 18 hrs by broth microdilution assay; format: functional; settings: ATCC 29213, 18 h; method in brief: as §1
Enterococcus faecalis [3] = test: Antibacterial activity against Enterococcus faecalis ATCC 29212 after 18 hrs by broth microdilution assay; format: functional; settings: ATCC 29212, 18 h; method in brief: as §1
Listeria monocytogenes [4] = test: Antibacterial activity against Listeria monocytogenes isolate 015189074801 after 18 hrs by broth microdilution assay; format: functional; settings: isolate 015189074801, 18 h; method in brief: as §1
Listeria monocytogenes [5] = test: Antibacterial activity against Listeria monocytogenes isolate 015170199001 after 18 hrs by broth microdilution assay; format: functional; settings: isolate 015170199001, 18 h; method in brief: as §1
Listeria monocytogenes [6] = test: Antibacterial activity against Listeria monocytogenes isolate 015181840701 after 18 hrs by broth microdilution assay; format: functional; settings: isolate 015181840701, 18 h; method in brief: as §1
Enterococcus faecalis [7] = test: Antibacterial activity against Enterococcus faecalis isolate 015206179901 after 18 hrs by broth microdilution assay; format: functional; settings: isolate 015206179901, 18 h; method in brief: as §1
Enterococcus faecium [8] = test: Antibacterial activity against Enterococcus faecium CIP 103510 after 18 hrs by broth microdilution assay; format: functional; settings: CIP 103510, 18 h
Method in brief: (§2)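 Enterococcus faecium strains (reference, clinical isolates, VanA isolate) tested by MIC following CLSI recommendations (M100-S17), with amoxicillin as control. […] Values are expressed in mmol/L.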

Enterococcus faecium [9] = test: Antibacterial activity against […] Enterococcus faecium isolate 0151850763 after 18 hrs by broth microdilution assay; format: functional; settings: isolate 0151850763, 18 h; method in brief: as §2
Enterococcus faecium [10] = test: Antibacterial activity against Enterococcus faecium isolate 015205731401 after 18 hrs by broth microdilution assay; format: functional; settings: isolate 015205731401, 18 h; method in brief: as §1
Enterococcus faecium [11] = test: Antibacterial activity against Enterococcus faecium isolate 015205261801 after 18 hrs by broth microdilution assay; format: functional; settings: isolate 015205261801, 18 h; method in brief: as §2
Staphylococcus aureus [12] = test: Antibacterial activity against Staphylococcus aureus ATCC 25923 after 18 hrs by broth microdilution assay; format: functional; settings: ATCC 25923, 18 h
Method in brief: (§3)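 Staphylococcus aureus reference strains and methicillin- and daptomycin-resistant isolates tested by MIC according to CLSI guidance (M100-S17), with oxacillin as control. The endpoint is the lowest concentration with no growth in all replicates versus a negative control at 18 h. Values are reported in mmol/L.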

Staphylococcus aureus [13] = test: Antibacterial activity against methicillin-resistant Staphylococcus aureus LAC USA300 after 18 hrs by broth microdilution assay; format: functional; method in brief: as §3
Staphylococcus aureus [14] = test: Antibacterial activity against methicillin-resistant Staphylococcus aureus Mu3 after 18 hrs by broth microdilution assay; format: functional; settings: Mu3, 18 h; method in brief: as §3
Staphylococcus aureus [15] = test: Antibacterial activity against methicillin-resistant Staphylococcus aureus isolate HT 2004-0012 after 18 hrs by broth microdilution assay; format: functional; settings: isolate HT 2004-0012, 18 h; method in brief: as §3
Staphylococcus aureus [16] = test: Antibacterial activity against methicillin-resistant Staphylococcus aureus isolate LY 1999-0053 after 18 hrs by broth microdilution assay; format: functional; settings: isolate LY 1999-0053, 18 h; method in brief: as §3
Staphylococcus aureus [17] = test: Antibacterial activity against methicillin-resistant Staphylococcus aureus isolate HT 2002-0417 after 18 hrs by broth microdilution assay; format: functional; settings: isolate HT 2002-0417, 18 h; method in brief: as §3
Staphylococcus aureus [18] = test: Antibacterial activity against methicillin-resistant Staphylococcus aureus isolate HT 2006-1004 after 18 hrs by broth microdilution assay; format: functional; settings: isolate HT 2006-1004, 18 h; method in brief: as §3
Staphylococcus aureus [19] = test: Antibacterial activity against daptomycin-resistant Staphylococcus aureus isolate ST 2015-0188 after 18 hrs by broth microdilution assay; format: functional; settings: isolate ST 2015-0188, 18 h; method in brief: as §3
Staphylococcus aureus [20] = test: Antibacterial activity against daptomycin-resistant Staphylococcus aureus isolate ST 2014-1288 after 18 hrs by broth microdilution assay; format: functional; settings: isolate ST 2014-1288, 18 h; method in brief: as §3
Staphylococcus aureus [21] = test: Antibacterial activity against daptomycin-resistant Staphylococcus aureus isolate ST 2015-0989 after 18 hrs by broth microdilution assay; format: functional; settings: isolate ST 2015-0989, 18 h; method in brief: as §3
[22] = Surfactant property of the compound in water assessed as critical micelle concentration or minimal hydrotropic concentration by platinum rod based tensiometric method
Method in brief: (§4)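 Surface tension of aqueous solutions was measured by a rod method based on the Wilhelmy plate. Water was progressively concentrated with a stock surfactant solution at constant volume. At each concentration, readings continued until stable (SD of the last 5 values 0.2 mN/m). MHC or CMC and the plateau γsat were taken from the tension vs concentration curves.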

Escherichia coli = test: Antibacterial activity against Escherichia coli ATCC 8739 after 18 hrs by broth microdilution assay; format: functional; settings: ATCC 8739, 18 h
Pseudomonas aeruginosa = test: Antibacterial activity against Pseudomonas aeruginosa ATCC 27853 after 18 hrs by broth microdilution assay; format: functional; settings: ATCC 27853, 18 h
[23] = Surfactant property of the compound in aqueous solution assessed as critical micelle concentration or minimal hydrotropic concentration; method in brief: as §4

CCCCCCCCCCCCOC[C@H]1O[C@H](OC)[C@@H](O)[C@@H](O)[C@@H]1O
90 µM: MIC (Listeria monocytogenes [1]) | MIC (Staphylococcus aureus [2]) | MIC (Enterococcus faecalis [7]) | MIC (Enterococcus faecium [8]) | MIC (Staphylococcus aureus [12]) | MIC (Staphylococcus aureus [13]) | MIC (Staphylococcus aureus [15]) | MIC (Staphylococcus aureus [16]) | MIC (Staphylococcus aureus [17]) | MIC (Staphylococcus aureus [20])
20 µM: MIC (Listeria monocytogenes [4])
40 µM: MIC (Enterococcus faecalis [3]) | MIC (Listeria monocytogenes [5]) | MIC (Listeria monocytogenes [6]) | MIC (Enterococcus faecium [9]) | MIC (Enterococcus faecium [10]) | MIC (Enterococcus faecium [11])
180 µM: MIC (Staphylococcus aureus [14]) | MIC (Staphylococcus aureus [18]) | MIC (Staphylococcus aureus [19]) | MIC (Staphylococcus aureus [21])

CCCCCCCCCCCCO[C@H]1[C@H](OC)O[C@@H](C)[C@H](O)[C@H]1O
50 µM: MIC (Staphylococcus aureus [2]) | MIC (Enterococcus faecalis [3]) | MIC (Enterococcus faecalis [7]) | MIC (Enterococcus faecium [8]) | MIC (Enterococcus faecium [9]) | MIC (Enterococcus faecium [11]) | MIC (Staphylococcus aureus [15])
180 µM: MIC (Staphylococcus aureus [14]) | MIC (Staphylococcus aureus [19]) | MIC (Staphylococcus aureus [21])
20 µM: MIC (Enterococcus faecium [10])
90 µM: MIC (Listeria monocytogenes [1]) | MIC (Listeria monocytogenes [4]) | MIC (Listeria monocytogenes [5]) | MIC (Listeria monocytogenes [6]) | MIC (Staphylococcus aureus [12]) | MIC (Staphylococcus aureus [13]) | MIC (Staphylococcus aureus [16]) | MIC (Staphylococcus aureus [17]) | MIC (Staphylococcus aureus [18]) | MIC (Staphylococcus aureus [20])

CCCCCCCCCCC[C@@H]1OC[C@H]2O[C@@H](OC)[C@H](O)[C@@H](O)[C@@H]2O1
20 µM: MIC (Enterococcus faecium [11])
370 µM: MIC (Staphylococcus aureus [17])
90 µM: MIC (Enterococcus faecalis [7]) | MIC (Enterococcus faecium [8]) | MIC (Enterococcus faecium [9])
40 µM: MIC (Listeria monocytogenes [1]) | MIC (Listeria monocytogenes [4]) | MIC (Listeria monocytogenes [5]) | MIC (Enterococcus faecium [10])
180 µM: MIC (Staphylococcus aureus [2]) | MIC (Enterococcus faecalis [3]) | MIC (Listeria monocytogenes [6]) | MIC (Staphylococcus aureus [12]) | MIC (Staphylococcus aureus [13]) | MIC (Staphylococcus aureus [14]) | MIC (Staphylococcus aureus [15]) | MIC (Staphylococcus aureus [16]) | MIC (Staphylococcus aureus [18]) | MIC (Staphylococcus aureus [19]) | MIC (Staphylococcus aureus [20]) | MIC (Staphylococcus aureus [21])

CCCCCCCCC[C@@H]1OC[C@H]2O[C@H](OC)[C@H](O)[C@@H](O)[C@@H]2O1
0.15 mmol/L: CMC [22]

CCCCCCCCCCCCOC[C@H]1O[C@H](OC)[C@H](O)[C@@H](O)[C@@H]1O
40 µM: MIC (Listeria monocytogenes [1]) | MIC (Staphylococcus aureus [2])
0.03 mmol/L: CMC [22]

CCCCC[C@@H]1OC[C@H]2O[C@H](OC)[C@H](O)[C@@H](O)[C@@H]2O1
> 4000 µM: MIC (Escherichia coli) | MIC (Pseudomonas aeruginosa) | MIC (Listeria monocytogenes [1]) | MIC (Staphylococcus aureus [2]) | MIC (Enterococcus faecalis [3])
6.5 mmol/L: CMC [22]

CCCCCCCCOC[C@H]1O[C@H](OC)[C@H](O)[C@@H](O)[C@@H]1O
2000 µM: MIC (Listeria monocytogenes [1]) | MIC (Staphylococcus aureus [2])
> 4000 µM: MIC (Escherichia coli) | MIC (Pseudomonas aeruginosa) | MIC (Enterococcus faecalis [3])
0.434 mmol/L: CMC [22]

CCCCCCCCCCCCO[C@H]1[C@H](O)[C@@H](O)[C@@H](OC)O[C@@H]1CO
0.046 mmol/L: CMC [22]

CCCCCCCCCCCCO[C@@H]1O[C@H](CO)[C@@H](O)[C@H](O)[C@H]1O
0.19 mmol/L: CMC [23]

CCCCCCOC[C@H]1O[C@H](OC)[C@H](O)[C@@H](O)[C@@H]1O
13.4 mmol/L: CMC [22]
> 4000 µM: MIC (Escherichia coli) | MIC (Pseudomonas aeruginosa) | MIC (Listeria monocytogenes [1]) | MIC (Staphylococcus aureus [2]) | MIC (Enterococcus faecalis [3])

CCCCCOC[C@H]1O[C@H](OC)[C@H](O)[C@@H](O)[C@@H]1O
35 mmol/L: CMC [22]
> 4000 µM: MIC (Escherichia coli) | MIC (Pseudomonas aeruginosa) | MIC (Listeria monocytogenes [1]) | MIC (Staphylococcus aureus [2]) | MIC (Enterococcus faecalis [3])

CCCC[C@@H]1OC[C@H]2O[C@H](OC)[C@H](O)[C@@H](O)[C@@H]2O1
> 4000 µM: MIC (Escherichia coli) | MIC (Pseudomonas aeruginosa) | MIC (Listeria monocytogenes [1]) | MIC (Staphylococcus aureus [2]) | MIC (Enterococcus faecalis [3])
82 mmol/L: CMC [22]
